Measured values taken from article PMC10120451 (Journal of Enzyme Inhibition and Medicinal Chemistry, 2023).
≈ marks a conversion by molar mass, not a printed value. Each block holds one compound with its values, some of them ahead of it.

Assays:
CaCo-2 cells = assay: 72 h proliferation inhibition test; format: cell-based, human; details: SRB
HT-29 cells = assay: 72 h proliferation inhibition test; format: cell-based, human; details: SRB
[1] = Basal cytotoxicity test, neutral red uptake; format: cell-based; details: mouse, Balb/c 3T3 mouse embryo fibroblast cells
recombinant human PDIA3 = molecular target: T1, recombinant human PDIA3 (Homo sapiens, UniProt P30101); assay: Enzymatic insulin reduction; format: biochemical
T1 sequence (P30101 25-505): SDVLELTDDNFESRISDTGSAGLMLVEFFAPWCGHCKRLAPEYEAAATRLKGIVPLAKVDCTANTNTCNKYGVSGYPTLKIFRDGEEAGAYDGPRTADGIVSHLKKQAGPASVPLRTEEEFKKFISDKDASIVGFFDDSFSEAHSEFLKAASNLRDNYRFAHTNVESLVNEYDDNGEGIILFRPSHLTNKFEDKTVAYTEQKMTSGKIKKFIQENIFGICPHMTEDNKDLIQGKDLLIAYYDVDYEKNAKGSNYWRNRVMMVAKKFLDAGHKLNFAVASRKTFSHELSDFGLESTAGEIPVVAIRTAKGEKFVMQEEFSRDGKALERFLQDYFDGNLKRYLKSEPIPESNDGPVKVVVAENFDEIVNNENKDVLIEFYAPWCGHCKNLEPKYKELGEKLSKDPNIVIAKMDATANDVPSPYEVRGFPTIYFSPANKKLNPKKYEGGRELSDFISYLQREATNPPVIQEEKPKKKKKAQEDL
Method in brief: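 Recombinant human PDIA3 (E. coli-expressed), 12 µg/ml (205 nM), was preincubated with test compound in 0.1 mM phosphate buffer pH 7.6, 2 mM EDTA and 0.08 mM DTT. Final DMSO was below 1%. Reaction was started with insulin plus DTT (final 0.15 mM insulin, 0.16 mM DTT). β-chain aggregation turbidity was read at 650 nm for 60 min at 37 °C.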

recombinant human PDIA1 = recombinant human PDIA1 (Homo sapiens, UniProt P07237); assay: Enzymatic insulin reduction; format: biochemical; details: for IC50: PDIA1 IC50, insulin reduction assay, full-length PDIA1 6 µg/ml (96 nM), pH 7.6, 37 °C
Chain of recombinant human PDIA1 (P07237 18-508): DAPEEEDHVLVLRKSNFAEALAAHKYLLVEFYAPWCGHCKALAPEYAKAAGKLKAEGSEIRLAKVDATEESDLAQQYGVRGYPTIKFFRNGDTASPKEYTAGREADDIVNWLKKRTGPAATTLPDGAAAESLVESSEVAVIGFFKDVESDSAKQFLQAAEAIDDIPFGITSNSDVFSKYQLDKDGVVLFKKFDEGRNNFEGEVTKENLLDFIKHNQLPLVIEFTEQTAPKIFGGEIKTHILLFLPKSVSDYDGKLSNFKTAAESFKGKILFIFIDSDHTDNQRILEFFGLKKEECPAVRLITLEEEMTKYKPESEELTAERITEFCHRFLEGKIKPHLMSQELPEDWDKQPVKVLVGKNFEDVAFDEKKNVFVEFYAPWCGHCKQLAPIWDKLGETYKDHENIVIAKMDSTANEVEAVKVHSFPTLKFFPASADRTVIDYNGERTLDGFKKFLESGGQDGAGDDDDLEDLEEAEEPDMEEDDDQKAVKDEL

arterial thrombosis = assay: Rat model of arterial thrombosis; format: in vivo; details: intravenously, 10 min prior to induction of arterial thrombosis, rats
Method in brief: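 Wistar rats were anaesthetised with pentobarbital (40 mg/kg i.p.) on a 37 °C heated table. Right common carotid artery was stimulated at 1 mA for 10 min via an anode under the artery and a subcutaneous hind-limb cathode.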

[2] = molecular target: PDIA1a domain (residues 18–137) of human PDIA1 (Homo sapiens, UniProt P07237); assay: Insulin turbidity assay with recombinant PDIA1a domain; format: biochemical; details: read-out: PDIA1a IC50 (insulin reduction); PDIA1a domain 8 µg/ml
Chain of PDIA1a domain (residues 18–137) of human PDIA1 (P07237 18-137): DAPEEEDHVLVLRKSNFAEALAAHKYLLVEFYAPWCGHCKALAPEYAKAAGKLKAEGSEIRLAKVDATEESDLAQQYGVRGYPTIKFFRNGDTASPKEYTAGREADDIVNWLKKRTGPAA
Method in brief: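 PDIA1a domain (human residues 18–137) was expressed in E. coli BL21(DE3) with an N-terminal His6-tag/TEV site, then purified by Ni affinity and size exclusion. Turbidity assay: 8 µg/ml protein in 0.1 mM potassium phosphate pH 7.6 and 2 mM EDTA, with 0.08 mM DTT during preincubation. Insulin with DTT was added to final 0.15 mM insulin and 0.16 mM DTT.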

IC50, 72-h antiproliferative assay, CaCo-2 (CaCo-2 cells): 9.12 ± 3.4 µg/mL (≈ 28.7 µM)
IC50, 72-h antiproliferative assay, HT-29 (HT-29 cells): 12.64 ± 8.4 µg/mL (≈ 39.8 µM)
Compound: O=C(C1CC1)N1CCN(Cn2sc3ccccc3c2=O)CC1 [LOC14]

Compound: Cc1ccc(S(=O)(=O)N2CC2C(=O)O)cc1 (stereo not drawn) [Compound C-3612, Lithium 1-tosylaziridine-2-carboxylate]
IC50 at 24 h [1]: 2610 ± 89 µM

Compound: Cc1ccc(S(=O)(=O)N2CC2C#N)cc1 (stereo not drawn) [Compound C-3314, 1-(p-tolylsulphonyl)aziridine-2-carbonitrile]
IC50 (recombinant human PDIA3): 188 ± 7.5 µM
IC50 at 24 h [1]: 52 ± 3 µM

Compound: CC(=O)C1CN1S(=O)(=O)c1ccc(C)cc1 (stereo not drawn) [Compound C-3263, 1-[1-(p-tolylsulphonyl)aziridin-2-yl]ethanone]
IC50 (recombinant human PDIA1): 15.6 ± 0.8 µM
IC50 at 24 h [1]: 8 ± 1 µM

IC50 (recombinant human PDIA3): > 200 µM
IC50 (recombinant human PDIA1): 4 ± 0.3 µM
Compound: C[C@@H]1O[C@@H](OC[C@H]2O[C@@H](Oc3c(-c4ccc(O)c(O)c4)oc4cc(O)cc(O)c4c3=O)[C@H](O)[C@@H](O)[C@@H]2O)[C@H](O)[C@H](O)[C@H]1O [rutin]
effect on arterial thrombus formation (thrombus weight) (arterial thrombosis): significantly inhibited arterial thrombus formation

Compound: CCCCc1ccc(S(=O)(=O)N2CC2C=O)cc1 (stereo not drawn) [Compound C-3273, 1–(4-Butylphenyl)sulphonylaziridine-2-carbaldehyde]
IC50 (recombinant human PDIA3): 5.4 ± 0.2 µM
IC50 (recombinant human PDIA1): 3.2 ± 0.2 µM
IC50 at 24 h [1]: < 1 µM

Compound: Cc1ccc(S(=O)(=O)N2CC2C=O)cc1 (stereo not drawn) [Compound C-3262, 1-(p-tolylsulphonyl)aziridine-2-carbaldehyde]
IC50 at 24 h [1]: 4 ± 0.2 µM

IC50 [2]: 18.3 ± 0.7 µM
Compound: PACMA31

Compound: O=c1c(O[C@@H]2O[C@H](CO)[C@@H](O)[C@H](O)[C@H]2O)c(-c2ccc(O)c(O)c2)oc2cc(O)cc(O)c12 [isoquercetin]
effect on arterial thrombus formation (thrombus weight) (arterial thrombosis): only tended to reduce thrombosis

Compound: CCCCc1ccc(S(=O)(=O)N2CC2C(C)=O)cc1 (stereo not drawn) [Compound C-3272, 1-[1–(4-Butylphenyl)sulphonylaziridin-2-yl]ethanone]
IC50 at 24 h [1]: < 1 µM

Compound: NC(=O)C1CN1 (stereo not drawn) [Leakadine, 2-carbamoylaziridine]
inhibition at 1000 µM (recombinant human PDIA1; read-out: Inhibition of PDIA1 activity): ~30%

IC50, 72-h antiproliferative assay, CaCo-2 (CaCo-2 cells): 0.41 ± 0.1 µg/mL (≈ 1.08 µM)
IC50, 72-h antiproliferative assay, HT-29 (HT-29 cells): 0.41 ± 0.05 µg/mL (≈ 1.08 µM)
IC50 [2]: 13 ± 0.6 µM
Compound: COc1ccc(N2C(=O)/C(=C\c3ccc([N+](=O)[O-])s3)SC2=S)cc1 [CCF642]
